The list is not random: actives were taken first. Their share in the collection is about 3.2%.
PfHsp90 yeast 2 – growth inhibition of yeast expressing Plasmodium Hsp90. S. cerevisiae expressing PfHsp90, BacTiter-Glo ATP, 48 h; yeast lacking PDR1 and PDR3 efflux regulators. 310,000 compounds, 0.32% hits. AID 504621. inhibition, % at 9.4 µM;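 active = every replicate shows inhibition above about 80%, whatever the replicate mean, limit read from the data; inconclusive = mean inhibition reaches the set limit but some replicate falls short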;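 note: 0% = DMSO neutral controls and 100% = 20 µM radicicol positive controls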
rRNA inh HTS – inhibits bacterial ribosomal RNA function over humanized ribosomes | E. coli WT GFP vs humanized-ribosome RFP mutants, fluorescence, 24 h; hits give low values; DMSO median 0, no signal -100 | 350,000 compounds, 1.6% hits | GFP signal change (wild-type ribosome), % (concentration not given with the values);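 active = significant combined selectivity score with lowered wild-type GFP, culture density cut under 30%, mutant RFP and density less affected; inactive = any of these conditions unmet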
MLL AF4-AF9 inh – blocks AF4 peptide binding to human AF9; 350,000 compounds, 0.47% hits; P42568; AlphaScreen, biotin-AF4 peptide binding to FLAG-AF9; inhibition, % at 10 µM; AID 651704;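 active = every replicate reaching a set inhibition limit, whatever the replicate mean, cut at about 25% in these data; inconclusive = mean inhibition reaches that limit but some replicates miss it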;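 note: 0% = plate neutral control median and 100% = total signal loss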
Target sequence (P42568 whole entry, looked up): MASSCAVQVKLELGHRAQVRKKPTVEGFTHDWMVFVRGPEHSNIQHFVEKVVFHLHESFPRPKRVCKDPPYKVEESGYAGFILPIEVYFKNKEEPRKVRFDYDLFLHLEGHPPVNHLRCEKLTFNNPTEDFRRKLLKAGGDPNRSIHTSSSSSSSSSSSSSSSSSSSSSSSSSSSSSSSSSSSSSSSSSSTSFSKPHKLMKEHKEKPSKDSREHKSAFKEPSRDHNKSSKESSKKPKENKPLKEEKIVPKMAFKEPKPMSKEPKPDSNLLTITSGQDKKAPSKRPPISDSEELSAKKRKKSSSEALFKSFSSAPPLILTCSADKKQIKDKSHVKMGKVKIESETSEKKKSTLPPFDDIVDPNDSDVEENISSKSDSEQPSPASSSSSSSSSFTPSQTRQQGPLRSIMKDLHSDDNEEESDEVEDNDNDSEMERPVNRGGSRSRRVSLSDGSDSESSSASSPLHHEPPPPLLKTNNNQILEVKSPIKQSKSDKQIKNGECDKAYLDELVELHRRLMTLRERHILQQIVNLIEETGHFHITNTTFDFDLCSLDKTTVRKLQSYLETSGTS
S100A4 MyoIIA – S100A4-myosin IIA interaction inhibition. S100A4/TAMRA-MyoIIA peptide fluorescence polarization. inhibition, % at 10.7 µM. 360,000 compounds, 0.14% hits;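 active = mean inhibition of at least 70% across replicates, with every replicate also reaching that level; inconclusive = mean inhibition reaches 70% but some replicates fall short; inactive = mean inhibition below 70%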
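Test system – S100A4 monomer (human) · Compound – single-point compound testing · Schedule – 5 min incubation before reading · Probe or stimulus – TAMRA-labelled myosin IIA heavy-chain peptide probe, 5 nM · Benchmarks – neutral control DMSO, positive control TFP · Medium – Calcium-containing HEPES buffer, pH 7.2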
DENV2 CPE rescue – DENV2-induced cell death inhibition. DENV2-infected cells, cytopathic effect rescue, plate reader. 350,000 compounds, 1.7% hits. AID 651640. CPE inhibition, % at 9.99 µM; in the data active = CPE inhibition above about 20%, passing the limit was not always enough; inconclusive = no clear call, values can overlap the other calls; tested in BHK-21 cells;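 note: 0% = median of neutral control wells and 100% = median of positive control wells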
Cneo AK release – Cryptococcus neoformans lysis via adenylate kinase release. C. neoformans lysis, adenylate kinase release luminescence, 4 h; normalised: neutral wells 0, clomiphene wells 100. lysis activity, % at 15 µM. 360,000 compounds, 0.2% hits. AID 651654;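 active = mean lysis activity across replicates of at least 80%, whatever share of replicates individually reach that level; inactive = mean lysis activity below 80%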
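Material – log-phase Cryptococcus neoformans yeast cells · Input – 5 × 10^6 yeast cells/mL · Medium – fresh YPD growth medium · Doses – single compound concentration per well · Timing – static 4 h at 37 °C with compound, 1 h detection · Detection – adenylate kinase release luminescence · Read-out – signal increase indicating cell lysis · Control set – Clomiphene as positive lysis control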
* = called active by the depositor; ? = inconclusive; / = no result shown.

SMILES	PfHsp90 yeast 2	rRNA inh HTS	MLL AF4-AF9 inh	S100A4 MyoIIA	DENV2 CPE rescue	Cneo AK release
COC(=O)CCc1ccc(O)cc1	22.2	/	0.3	0.6	-8.7	1.4
CCOc1ccc(Oc2ccc(NC(=O)[C@@H](NC(N)=O)[C@@H](C)CC)cc2)cc1	-14.8	11.3	1.3	13.8	10.8	-0.4
CCCCN1C=C(C(C)=O)C(=O)CC1	10.1	4.1	-2.0	-14.9	46.8*	0.6
O=C(/C=C/c1ccc(O)c(O)c1)c1ccccc1O	36.5	-32.0*	5.9	0.5	2.7	-4.8
O=C(CCNS(=O)(=O)c1ccc(Br)s1)NC1CCCC1	/	-0.7	/	1.5	/	-0.4
O=c1c2ccccc2nc2c3ccccc3c(NCCO)nn12	11.1	-6.8	-1.4	7.2	73.1*	-1.4
COc1cccc(NC(=O)CN(C)CC(=O)Nc2ccc(Br)cc2)c1	11.4	-34.3*	-2.7	-4.4	-2.4	/
CO[C@@H]1CN(C)C(=O)c2cc(NC(=O)c3cc(C)on3)ccc2OC[C@H](C)N(C(C)=O)C[C@@H]1C	/	0.8	2.1	-6.2	-0.8	-5.5
COCCN(C[C@@H]1N[C@@H](CO)[C@H]1c1ccc(-c2cccnc2)cc1)C(C)=O	/	1.9	0.0	8.3	30.3*	-0.9
CNC(=O)C[C@H]1CC[C@H]2[C@@H](COc3ccc(NC(=O)c4ccc(C#N)cc4)cc3C(=O)N2C)O1	/	-0.1	-5.9	3.6	?	12.6
C[n+]1c2n(c3ccccc31)N=C(c1cc(C(C)(C)C)c(O)c(C(C)(C)C)c1)CS2	36.7	-54.7	27.2*	-18.0	-3.7	/
Cn1cnc(S(=O)(=O)N2CCCCN3[C@H](CO)[C@@H](c4ccc(C5=CCCC5)cc4)[C@H]3C2)c1	/	/	-4.0	61.9	-7.8	-0.8
O=C(Nc1ccccc1Cl)C1CCCN(c2ncnc3c2nc2n3CCCCC2)C1 (configuration not stated)	-88.9	-30.0*	5.5	0.1	3.7	2.1
CCNC(=O)C[C@H]1CC[C@H]2[C@@H](COC[C@H](O)CN2C(=O)Nc2ccc3c(c2)OCO3)O1	/	3.7	0.4	-4.5	7.9	-3.7
O=S(=O)(c1ccccc1)N1CCN(Cc2ccccc2C(F)(F)F)CC1	14.5	/	/	/	/	-4.0
Cc1ccc(Cc2c(-c3cccc(Br)c3)nc3c4ccccc4ccn23)cc1	/	5.8	0.3	-2.3	38.9*	/
CO[C@H]1CN(C)C(=O)c2cc(NC(C)=O)ccc2OC[C@@H](C)N(C(=O)c2ccccc2)C[C@@H]1C	/	0.7	-0.8	-1.7	23.8*	7.1
C[C@@H]1CN([C@H](C)CO)C(=O)c2cc(C#CC3CC3)cnc2O[C@@H]1CN(C)S(C)(=O)=O	/	5.9	-7.3	117.5*	-8.6	29.5
CC(C)NC(=O)N(C)C[C@H]1Oc2ccc(NC(=O)Nc3cccc4ccccc34)cc2C(=O)N([C@H](C)CO)C[C@@H]1C	/	-3.5	-1.9	3.8	-0.8	-0.6
O=C(C[C@H]1CC[C@H]2[C@@H](COC[C@@H](O)CN2C(=O)Cc2ccccc2)O1)NC1CCCC1	/	0.7	-18.2	-3.3	?	-11.6
COCC(=O)N1CC2(C1)[C@H](c1ccccc1)[C@@H](CO)N2C(=O)c1ccccc1	/	1.0	-4.2	-2.1	1.9	/
CC(C)c1cn(CC[C@H]2CC[C@H](NC(=O)C3CC3)[C@@H](CO)O2)nn1	/	2.0	5.1	4.5	7.3	-21.0
O=C(c1cccs1)c1no[n+]([O-])c1C(=O)c1cccs1	104.7*	/	/	/	/	0.3

Assay outcomes deposited in PubChem by Broad Institute.
